{"data": "Measurements pooled from the literature", "target": "Death-associated protein kinase 1 (DAPK1, Homo sapiens, UniProt P53355)", "note": "Each line is one published result; the experiments were not run side by side."}
{"SMILES": "CN(c1nccc(-c2cnn3ncccc23)n1)C1CC1", "test": "binding", "setting": "1 µM", "remaining binding [%]": 100}
{"SMILES": "c1ccc(N2CCN(Cc3nc4ccccc4[nH]3)CC2)nc1", "test": "binding, competition with immobilised ligand", "setting": "1 µM", "remaining binding [%]": 100}
{"SMILES": "O=C(NCCCN1CCOCC1)c1ccc(Nc2nccc(-c3cc4ccccc4s3)n2)cc1", "test": "binding, competition with immobilised ligand", "setting": "1 µM", "remaining binding [%]": 18}
{"SMILES": "c1cncc(-c2cccc(Nc3nccc(NC4CCCCC4)n3)c2)c1", "test": "binding, competition with immobilised ligand", "setting": "10 µM", "remaining binding [%]": 90}
{"SMILES": "CS(=O)(=O)c1cc(C2(NC(=O)c3cncc4c3cnn4-c3ccc(F)cc3)CC2)ccn1", "test": "cell-free assay, competition with immobilised ligand", "setting": "1 µM", "remaining binding [%]": 83}
{"SMILES": "O=C(c1ccc(Nc2nccc(-c3cc4ccccc4s3)n2)cc1)N1CCC(N2CCCC2)CC1", "test": "binding, competition with immobilised ligand", "setting": "1 µM", "remaining binding [%]": 13}
{"SMILES": "COc1cnc(Nc2cccc(S(N)(=O)=O)c2)nc1N1CCN(c2ccccc2)CC1", "test": "binding, competition with immobilised ligand", "setting": "1 µM", "remaining binding [%]": 83}
{"SMILES": "CN(C)c1ncc(F)c(-c2cnn3ncccc23)n1", "test": "binding", "setting": "1 µM", "remaining binding [%]": 100}
{"SMILES": "O=C(Nc1c[nH]nc1C(=O)NC1CCNCC1)c1cc(F)cc(F)c1", "test": "binding, competition with immobilised ligand", "setting": "1 µM", "remaining binding [%]": 100}
{"SMILES": "FC(F)(F)c1ccc2c(c1)nc(-c1cccnc1)n2C1CC1", "test": "cell-free assay, competition with immobilised ligand", "setting": "1 µM", "remaining binding [%]": 100}
{"SMILES": "Nc1ncc2c(n1)-c1c([nH]c3ccc(C#CC4CC4)cc13)CCCC2", "test": "binding, competition with immobilised ligand", "setting": "1 µM", "remaining binding [%]": 87}
{"SMILES": "C=CC(=O)N1CCC(C(=O)NCC(=O)N2CCN(c3nc(-c4cnc(N)nc4C(F)F)nc(N4CCOCC4)n3)CC2)CC1", "test": "binding, competition with immobilised ligand", "setting": "1 µM", "remaining binding [%]": 96}
{"SMILES": "CC(=O)N1CCC(c2ccc(C(=O)NC3=NCCN3)cc2C(F)(F)F)CC1", "test": "cell-free assay, competition with immobilised ligand", "setting": "1 µM", "remaining binding [%]": 100}
{"SMILES": "C[C@H]1CCN(c2nccc(-c3cnn4ncccc34)n2)C1", "test": "binding", "setting": "1 µM", "remaining binding [%]": 71}
{"SMILES": "O=C(c1ccc(Nc2ncc(Cl)c(-c3ccc(Cl)s3)n2)cc1)N1CCC(N2CCCC2)CC1", "test": "binding, competition with immobilised ligand", "setting": "1 µM", "remaining binding [%]": 17}
{"SMILES": "Cc1cnn2ncc(-c3ccnc(N(C)C)n3)c2c1", "test": "binding", "setting": "1 µM", "remaining binding [%]": 74}
{"SMILES": "CCCOc1ccc([C@H]2[C@H](C(=O)O)[C@@H](c3ccc4c(c3)OCO4)CN2CC(=O)Nc2c(CC)cccc2CC)cc1", "test": "cell-free assay, competition with immobilised ligand", "setting": "1 µM", "remaining binding [%]": 90}
{"SMILES": "C[C@@H](c1ccc(-n2cnc3c(N)ncnc32)cc1)N1CCc2nn(C)c(Cc3ccccc3)c2C1=O", "test": "binding, competition with immobilised ligand", "setting": "0.1 µM", "remaining binding [%]": 95}
{"SMILES": "CNC(=O)[C@@H]1CC[C@@H](n2c(-c3ccc4cnccc4c3)nc3ccc(C(=O)NCc4cccc(C(N)=O)c4)cc32)C1", "test": "binding, competition with immobilised ligand", "setting": "1 µM", "remaining binding [%]": 100}
{"SMILES": "CN(C)c1nccc(-c2cnc3ncccn23)n1", "test": "binding", "setting": "1 µM", "remaining binding [%]": 92}
{"SMILES": "Nc1c(C(=O)NCc2ccc(C(=O)NCCCC3CCCCC3)cc2)cnn1-c1ccccc1", "test": "cell-free assay, competition with immobilised ligand", "setting": "0.1 µM", "remaining binding [%]": 92}
